The results in this text go back to ChEMBL document CHEMBL1128402, “Irreversible inhibitors of nicotinic acetylcholine receptors: isolation and structural characterization of the biologically active solvolysis products of bipinnatin-A and bipinnatin-C” (J Med Chem, 1995).

The nature of data set [1]: Apparent first-order rate of solvolysis for the bipinnatin-A(A4) was determined. The format is ADME.
Data set [2] can be described thus: Rate constant of solvolysis for the compound was determined. Format: ADME. A digest of the protocol: (§1)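 Toxin at 100 μM (diluted from 10 mM DMSO stock) in 25 mM sodium phosphate, pH 7.4, 1% DMSO, at 22–24 °C for various times. Fit by nonlinear regression to a single-exponential decay; mean ± SEM of 3–9 independent experiments.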
For data set [3], the system named is BC3H-1. Nature of the data set: Irreversible inhibition of [1251]alpha-bungarotoxin binding to Nicotinic acetylcholine receptor (neuronal and muscle) by bipinnatin-A(A4) on intact BC3H-1 cell lines. Particulars: dose or concentration not given here. The format is cell-based. A digest of the protocol: (§2)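 Each toxin was preincubated 0–8 h in pH 7.4 phosphate buffer, then its HPLC-isolated peak was dissolved in Hepes/KCl assay buffer pH 7.4 with 1% DMSO. BC3H-1 cells were equilibrated 20 min at 22–24 °C, given the toxin for 1 h, washed, then given saturating [125I]-α-bungarotoxin (15–20 nM) for 1 h. Bound label was gamma-counted, nonspecific binding defined with 100 nM α-bungarotoxin, run in triplicate.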

For data set [4], the system named is BC3H-1. Description: Irreversible inhibition rate of [1251]alpha-bungarotoxin binding to Nicotinic acetylcholine receptor (neuronal and muscle) by bipinnatin-A on intact BC3H-1 cell lines. Format: cell-based. A digest of the protocol:
(§3)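 Toxin diluted to 100 µM in assay buffer with 1% DMSO was added straight onto BC3H-1 cells. At set times it was removed and remaining receptors were measured with saturating [125I]-α-bungarotoxin. The log of specific binding relative to time zero was plotted against time. Rates came from nonlinear regression, double-exponential where applicable, from at least two independent experiments.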

For data set [5], the system named is BC3H-1. Description: Irreversible inhibition of [1251]alpha-bungarotoxin binding to Nicotinic acetylcholine receptor (neuronal and muscle) by bipinnatin-A on intact BC3H-1 cell lines. The following applies: dose or concentration not given here. Format: cell-based. Summed up: as §2
Data set [6] in a line: Rate of acetate production by the compound was determined. The format is ADME. Summed up:
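Toxin at 100 μM in 25 mM sodium phosphate, pH 7.4, 1% DMSO, at 22–24 °C for up to 8 h. Acetic acid was then measured with a coupled enzyme assay (NAD to NADH, A340 every 5 s for 5 min, initial rate by linear regression, calibrated with 25–200 μM acetate standards). Percent of maximum fit to a single-exponential growth function; mean ± SEM of 3–9 experiments.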

A short description of data set [7]: Half-life of the bipinnatin-A(A4) was determined. Format: ADME.
Data set [8] in a line: Half-life was determined. The format is ADME. Summed up: as §1
The subject of data set [9] is BC3H-1. Description: Irreversible inhibition rate of [1251]alpha-bungarotoxin binding to Nicotinic acetylcholine receptor (neuronal and muscle) by bipinnatin-A(A4) on intact BC3H-1 cell lines. Format: cell-based. Summed up: as §3
A short description of data set [10]: Amount acetic acid produced by the compound. Format: ADME.
A short description of data set [11]: Amount of acetic acid produced by the compound. The format is ADME.

Structures are written as SMILES.

On to `C=C(C(=O)OC)[C@H]1CC(OC(C)=O)[C@@]23O[C@@H]2C(C[C@]2(C)O[C@H]2C2=CC(C)=C(O2)C1OC(C)=O)OC3=O` (some centres not stated), for which the Activity was found to be 0.399 h⁻¹ in [1] and 0.67 h⁻¹ in [6]. In [2], this compound yielded a Ksolv of 0.638 h⁻¹. Moreover, the inhibition in the data set with BC3H-1 [3] was 57.5%; in the data set with BC3H-1 [4], 0.29 min⁻¹; in the data set on BC3H-1 [5], 41.5%; in the data set on BC3H-1 [9], 0.033 min⁻¹. The half-life (in general, the time in which the quantity being followed falls by half) in data set [7] was 1.74 h; in data set [8], 1.08 h. Also, the T1/2 in [8] is 1.04 h.
Compound `CC(=O)OCC[N+](C)(C)C` [ACETYLCHOLINE] registered an Acid hydrolysis in [10] of 0.22 mol/mol.
In turn, `C=C(C)[C@@H]1CC2=C(C=O)C=C(O2)[C@@H]2O[C@@]2(C)C[C@H]2OC(=O)[C@@]3(O[C@H]23)[C@@H](OC(C)=O)C1` [LOPHOTOXIN] showed a Ksolv in data set [2] of 0.017 h⁻¹. The Activity in [11] came to 0.17 M⁻¹. The half-life in data set [8] was 40 h.
Compound `C=C(C=O)[C@H]1CC(OC(C)=O)[C@@]23O[C@@H]2C(C[C@]2(C)O[C@H]2C2=CC(C)=C(O2)C1OC(C)=O)OC3=O` (some centres not stated) registered a Ksolv in [2] of 0.719 h⁻¹. The compound also had an Activity in [6] of 0.735 h⁻¹. In data set [8], this compound showed a T1/2 of 0.97 h and a half-life of 0.97 h.
`CC(=O)OC1C2=C(C)C=C(O2)[C@@H]2O[C@@]2(C)CC2OC(=O)[C@@]3(O[C@H]23)C(OC(C)=O)C[C@@H]1C1(C)CO1` (some centres not stated): in data set [2], the Ksolv stood at 0.596 h⁻¹. In data set [6], this compound came in with an Activity of 0.589 h⁻¹. In data set [8], the T1/2 is 1.24 h and the half-life is 1.17 h.
